“Also recorded” adds a separate entry of the source.
How the values were obtained:
core^SP [1] = test: Circular dichroism of core^SP with and without C34; parameters: species or system HIV-1; conditions: core^SP 2.5 μM trimer, 5-fold excess C34, buffer A pH 7.6, 20 °C
Summary of the method: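 CoreSP (N-HR and C-HR peptides counted as one unit) is used at 2.5 μM trimer, alone or with a 5-fold molar excess of C34, in 10 mM Tris-HCl pH 7.6 with 150 mM NaCl. Spectra are recorded at 20 °C in a 0.1 cm path-length flat cell. α-Helical content is estimated by CDNN.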

core^S [2] = test: SEC-MALS binding stoichiometry with core^S; parameters: species or system HIV-1
core^S [3] = test: ITC with core^S; format: binding, HIV-1; conditions: C34 0.05–0.1 mM into 5–10 μM core^S, 10 mM Tris-HCl pH 7.6, 150 mM NaCl, 25 °C, iTC200
core^S [4] = test: Native-PAGE band shift with core^S; format: binding, HIV-1; conditions: 10 μM core^S, 30 min, room temperature, 20% homogeneous gel
core^SP [5] = test: SEC-MALS and SEC displacement of C38 / C38-AL647 from core^SP; format: binding, HIV-1; conditions: 5-fold molar excess C34, SEC–MALS, confirmed with core^SP-AL647
HIV-1 fusion = conditions: ref [17] Markosyan et al.; cited from earlier work
N-Cys core^S = test: DEER EPR of N-Cys core^S with and without C34; parameters: species or system HIV-1; conditions: 50 μM subunits, 1.2-fold molar excess C34, Q-band, 50 K
core^S [6] = test: SEC titration of C34-AL647 into core^S; format: binding, HIV-1; conditions: fits of 280 and 609+650 nm peak areas
6-helix = test: SEC-MALS binding stoichiometry with 6-helix; parameters: species or system HIV-1; conditions: 5-fold molar excess C34, 200 μg 6-helix, 10 mM Tris-HCl pH 7.6, 150 mM NaCl
5-helix [7] = tested on: 5-helix
core^SP [8] = test: SEC titration of C34-AL647 into core^SP; format: binding, HIV-1
5-helix [9] = conditions: 5-fold molar excess C34, 200 μg 5-helix, 10 mM Tris-HCl pH 7.6, 150 mM NaCl
core^S [10] = test: Circular dichroism of core^S with and without C34; parameters: species or system HIV-1
[11] = biological target: single-chain six-helix bundle (6-helix) (HIV-1) (UniProt P04578); test: SEC-MALS
[12] = biological target: single-chain five-helix bundle (5-helix) (HIV-1) (UniProt P04578); test: SEC-MALS
[13] = biological target: the molecule itself; test: composition gradient–MALS

Molecule: Ac-C-HR^628–661-NH2 [C34]
- change in helicity of core^SP on C34 binding (core^SP [1]): no change in helicity
- binding stoichiometry with core^S (core^S [2]; 5-fold molar excess C34, 10 mM Tris-HCl pH 7.6, 150 mM NaCl): one core^S trimer to two C34 peptides with no dissociation of the core^S trimer; also recorded: binding of two C34 molecules to one core^S trimer
- evidence for a 1:3 core^S–(C34)3 complex (core^S [2]; SEC–MALS and band-shift assays): no evidence of the existence of a 1:3 core^S–(C34)3 complex
- heat signature in ITC with core^S (core^S [3]): did not yield a heat signature
- binding to core^S by native-PAGE (core^S [4]): even at 3:1 and 3:2 core^S:C34 ratios (Figure 4C) a significant amount of complex comprising two C34 molecules bound to one core^S trimer is formed; also recorded: binding of C34 is clearly evident
- displacement of C38 from core^SP (core^SP [5]): binding of C34 to core^SP is accompanied by displacement of C38
- time window of fusion inhibitory activity (HIV-1 fusion): can extend from the point at which the prehairpin intermediate of gp41 becomes accessible through the formation of late prebundle intermediates and labile pore formation, but not after irreversible formation of the six-helix bundle
- effect of C34 on DEER dipolar evolution data / P(r) of N-Cys core^S (N-Cys core^S): negligible effect
- cooperativity of binding to core^S (core^S [6]): no evidence of any cooperativity
- binding to 6-helix (stoichiometry) (6-helix): weak binding of C34 as a 1:1 complex
- binding to 5-helix by native-PAGE (5-helix [7]; native-PAGE, room temperature): binding of C34 is clearly evident
- stoichiometry of binding to 5-helix by native-PAGE (5-helix [7]; positive control): 1:1 stoichiometry of binding
- equilibrium constant for the exchange reaction of C34 with C38 (core^SP [8]; core^SP, value in discussion): 0.9
- cooperativity of exchange with core^SP (core^SP [8]; fits of 609+650 nm peak areas): no evidence of any cooperativity
- binding to 5-helix (stoichiometry) (5-helix [9]): binds with a 1:1 stoichiometry
- increase in helicity of core^S on C34 binding (core^S [10]; core^S 7 μM trimer, 5-fold molar excess C34, buffer A pH 7.6, 20 °C): ~ 18%
- additional residues in helical conformation of core^S trimer (core^S [10]; two C34 bound, two C28 C-HR displaced, 5-fold molar excess C34): 30 residues

Molecule: C34 peptide (chemically synthesized, Ac-C-HR^628–661-NH2) (from UniProt P04578 628-661)
- stoichiometry N (C34 per 6-helix) [11]: 1
- stoichiometry N (C34 per 5-helix) [12]: 1

B1: core^S (N34^546–579-(L6)-C28^628–655), homotrimeric six-helix bundle of gp41 (domain or fragment)
chain: SGIVQQQNNLLRAIEAQQHLLQLTVWGIKQLQARSGGRGGWMEWDREINNYTSLIHSLIEESQNQQEK
- Kd [13]: < 250 nM
